Screening results from PubChem.
A selection: hits, their analogues and other compounds. The true share with any hit is near 4.2%.
KCNQ1 block – inhibitors of human KCNQ1 channel, primary screen, cell-based, thallium flux, high-throughput | CHO-K1 KCNQ1, FluxOR thallium flux fluorescence; stronger effect = higher value | Potassium voltage-gated channel subfamily KQT member 1 (Homo sapiens), P51787 | B-score at 10 µM | 310,000 compounds, 1.3% hits;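 active means compounds whose thallium flux B-score, printed positive for inhibition, exceeds three library SD while starting fluorescence stays within three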;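 further: channel opened by potassium depolarization with thallium stimulus after 20 min compound exposure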
AI-2 QS modul – Vibrio harveyi AI-2 quorum sensing modulators, primary screen, JMH597 strain, luminescence/OD600 ratio | AID 2094, 2009 | 300,000 compounds, 0.4% hits | activity change, % at 7.5 µM | Vibrio harveyi JMH597 AI-2 luminescence/OD600 ratio, 9 h; stronger effect = lower value; strain lacks LuxN and CqsS sensors; 0 = neutral-control median; in the data active means activity change below about -75%, passing the limit was not always enough;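 further: luminescence divided by OD600 gain over 9 h not by final OD600 alone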
Mot1-301 SUMO – yeast Mot1-301 growth rescue at high temperature, primary screen, SUMOylation pathway inhibitor project, S. cerevisiae, ATP luminescence, 38.5C; AID 2716, 2010; S. cerevisiae Mot1-301 growth rescue; percent above DMSO median, 100 means doubled; growth rescue, % at 18.8 µM; 320,000 compounds, 1% hits;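 active means every valid replicate shows activation above 250% relative to neutral control wells; inactive means the rest, any valid replicate at or below 250%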;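 further: OY570 slx delta 5 strain wells were the positive control but not used for scaling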
KCNQ1 act – potentiators or activators of KCNQ1 channel, primary screen, cell-based, thallium flux, high-throughput; 310,000 compounds, 0.35% hits; AID 2648, 2010; CHO-K1 KCNQ1, thallium flux FluxOR fluorescence; stronger effect = higher value; B-score at 10 µM;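 active means fluorescence ratio B-score, a plate-corrected score, at least three library SD, with initial intensity B-score within 5 SD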
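Schedule – 37 °C overnight plating, 90-min dark dye load, 20-min compound pretreatment · System – stable KCNQ1 CHO-K1 line · Probe or stimulus – thallium- and potassium-containing depolarizing buffer · Measured by – kinetic FluxOR fluorescence, 10 s baseline plus 110 s post-stimulus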
hERG protect – hERG rescue from dofetilide block, primary screen, cell-based, CHO-hERG, FluxOR thallium flux, dofetilide IC70 | dofetilide IC70 present | activation (rescue from dofetilide block), less the hit threshold, % at 10 µM | 310,000 compounds, 0.51% hits;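 active means activation above the mean of controls blocked by dofetilide plus 5 SD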;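 further: thallium influx through hERG after potassium depolarization seen as dye fluorescence rise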
Cl transport mod – KCC2 cotransporter modulators, thallium flux, primary screen, cell-based, HEK293 KCC2, FluoZin-2 fluorescence, MLSMR; B-score of Tl+ flux slope (higher = more flux/activation; lower = inhibition) at 10 µM; 190,000 compounds, 2.2% hits; Solute carrier family 12 member 5 (Homo sapiens), Q9H2X9; KCC2 cells, thallium flux FluoZin-2 fluorescence;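 active means thallium flux slope and its plate-corrected score both differing from the plate sample mean at a set confidence after two filtering rounds, in either direction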;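 further: slope of fluorescence scaled to starting intensity during 10 to 20 s after thallium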
Target sequence (Q9H2X9 whole entry, looked up): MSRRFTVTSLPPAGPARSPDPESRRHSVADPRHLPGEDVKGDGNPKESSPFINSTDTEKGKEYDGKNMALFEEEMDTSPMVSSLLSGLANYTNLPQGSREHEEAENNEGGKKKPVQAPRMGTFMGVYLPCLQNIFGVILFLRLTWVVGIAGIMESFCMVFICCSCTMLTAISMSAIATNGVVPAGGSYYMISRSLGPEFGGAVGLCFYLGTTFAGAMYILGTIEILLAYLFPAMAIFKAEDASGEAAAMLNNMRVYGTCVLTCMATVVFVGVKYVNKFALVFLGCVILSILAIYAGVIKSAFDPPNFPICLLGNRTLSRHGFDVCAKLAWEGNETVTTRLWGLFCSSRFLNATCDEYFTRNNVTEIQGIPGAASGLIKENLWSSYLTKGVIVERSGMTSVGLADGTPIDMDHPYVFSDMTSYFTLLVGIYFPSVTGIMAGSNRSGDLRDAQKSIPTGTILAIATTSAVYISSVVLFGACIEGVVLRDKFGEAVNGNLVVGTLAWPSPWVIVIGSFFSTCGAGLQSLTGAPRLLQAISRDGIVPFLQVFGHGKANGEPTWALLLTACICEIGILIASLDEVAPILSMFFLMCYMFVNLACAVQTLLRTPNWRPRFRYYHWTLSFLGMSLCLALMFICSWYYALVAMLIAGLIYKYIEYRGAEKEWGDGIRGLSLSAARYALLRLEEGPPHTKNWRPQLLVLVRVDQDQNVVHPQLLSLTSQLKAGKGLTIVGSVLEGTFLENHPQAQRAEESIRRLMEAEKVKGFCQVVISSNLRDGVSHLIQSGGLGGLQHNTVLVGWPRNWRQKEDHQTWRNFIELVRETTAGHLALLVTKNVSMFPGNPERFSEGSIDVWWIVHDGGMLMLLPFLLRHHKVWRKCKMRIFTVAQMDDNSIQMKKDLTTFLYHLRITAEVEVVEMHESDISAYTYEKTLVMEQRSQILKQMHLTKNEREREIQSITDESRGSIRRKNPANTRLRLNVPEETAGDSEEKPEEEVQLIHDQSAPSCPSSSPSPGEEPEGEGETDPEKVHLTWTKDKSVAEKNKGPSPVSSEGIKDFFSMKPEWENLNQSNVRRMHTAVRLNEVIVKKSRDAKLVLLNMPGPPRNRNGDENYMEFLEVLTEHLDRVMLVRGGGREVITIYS
Active calls of the source: *; i = inactive; . = no result shown; + = active, no number.

SMILES | KCNQ1 block | AI-2 QS modul | Mot1-301 SUMO | KCNQ1 act | hERG protect | Cl transport mod
COc1ccccc1NC(=O)N(Cc1cc2cc(OC)c(OC)cc2[nH]c1=O)CC1CCCO1 (stereo not drawn) | i | 22.4 | -10.7 | i | -11.6 | -3.31*
COc1ccc(S(=O)(=O)N(C(=O)c2ccncc2)c2ccc(OC(=O)c3ccncc3)cc2)cc1 | i | 9.4 | 309.0* | i | -9.8 | 0.307
Cc1ccc(NC(=O)CN(C)C(=O)COC(=O)c2ccc(Cl)cc2O)cc1 | . | . | 6.8 | . | . | .
CC1=C(C(=O)Nc2cccnc2)C(c2cccnc2)n2nc(-c3cccs3)nc2N1 (stereo not drawn) | i | 1.5 | 349.9* | i | -0.8 | -0.0128
CCOC(=O)C1=C(C)N=c2s/c(=C\c3ccncc3)c(=O)n2C1c1ccc2c(c1)OCO2 (stereo not drawn) | 8* | 9.9 | -9.2 | i | -13.5 | -1.07
Cc1ccccc1CC(=O)NC1CCN(Cc2ccccc2)CC1 | i | -2.3 | -20.5 | i | 8.2* | .
COc1ccc(N/N=C(/C#N)S(=O)(=O)C(C)(C)C)cc1 | i | -3.4 | 281.7 | i | -7.7 | 0.166
CCOC(=O)c1ccc2c(c1)N(CC)/C(=C\C=C1/SC(=S)N(CC)C1=O)N2CC | . | . | . | . | . | 0.526
CC(=O)CSc1ncnc2sc3c(c12)CCC(C)C3 (stereo not drawn) | i | 14.7 | -1.8 | 33* | 49.7* | 121*
CC1CC(C)CN(c2ncc3c(n2)CC(c2ccc(Cl)cc2)CC3=O)C1 (stereo not drawn) | 6* | -1.6 | -13.4 | i | -10.0 | .
CCC(=O)Nc1cccc(NC(=S)NC(=O)c2ccc(Cl)cc2Cl)c1 | i | 12.4 | 3.4 | i | -4.4 | 0.463
CC1=NN(C(N)=S)C(=O)C1N=Nc1cccc(Cl)c1C (stereo not drawn) | i | 45.4 | -1.5 | 41* | -11.2 | .
Cc1ccc(S(=O)(=O)N(C)C)cc1NC(=O)C(C)OC(=O)/C=C/c1cccs1 (stereo not drawn) | i | 1.9 | 81.3 | i | -15.0 | -1.53
CC(C)CN1CCC(=O)N([C@H](CO)Cc2ccccc2)CC1 | i | 16.7 | -20.7 | i | -4.3 | .
COc1ccc(/C=C(/C(=O)c2cccs2)N2C=CC=CC2=C(C#N)C#N)cc1 | 11* | 69.9 | . | i | -29.4 | -0.0644
CCNC(=O)C/C(C)=N/NC(=O)C(=O)Nc1ccc(CC)cc1 | i | 20.6 | 591.4 | i | 4.7* | 3.13
CCCNC(=O)C1(CC2CC(c3ccccc3)=NO2)CCN(C(=O)C2(C)CC2)CC1 (stereo not drawn) | i | 12.6 | 354.5* | i | -4.7 | .
Nc1cc(=O)nc(SCC(=O)Nc2ccccc2)n1-c1ccccc1 | i | 3.6 | -0.2 | i | -7.6 | 0.377
CC(C)(O)C#Cc1ccc(CN2CCC(n3nccc3NC(=O)C3CC3)CC2)cc1 | i | 26.8 | 14.5 | i | -5.3 | .
O=C(CN1CCCCC1)NNc1nc(-c2ccccc2)c2cc(Br)ccc2n1 | i | -3.8 | 408.9 | i | -5.3 | 0.705
O=C(O)Cn1cc(/C=N/NC(=O)c2cc3cc(Br)ccc3o2)c2ccccc21 | i | 18.9 | + | i | -15.1 | 0.366
N#CC1=C(N)C(C#N)(C#N)C(c2cccnc2)C2CC(c3ccccc3)CC=C12 (stereo not drawn) | i | 24.7 | i | i | -5.2 | -2.58*
COC(=O)c1nccc2c1[nH]c1ccccc12 | i | 43.3 | -7.9 | i | -4.2 | .
Cc1cccc(C)c1NC(=O)C(NC(=O)CN1C(=O)c2ccccc2C1=O)c1ccccc1 (stereo not drawn) | i | 12.4 | 9.9 | i | -12.7 | 0.512
O=C(Nc1ccccc1C(=O)O)c1cccc(NC(=O)c2ccco2)c1 | i | 11.0 | 18.5 | i | 5.3* | .
C[C@@H]1Cc2c(O)c(O)cc(O)c2C(=O)O1 | i | 30.1 | -12.7 | i | -7.4 | 0.697
Cc1onc(C(=O)N2CCC(Cc3ccccc3)CC2)c1[N+](=O)[O-] | i | 4.9 | . | i | -12.0 | .
